Laboratory results as given in ChEMBL document CHEMBL2417469, “Synthesis of novel analogs of 2-pyrazoline obtained from [(7-chloroquinolin-4-yl)amino]chalcones and hydrazine as potential antitumor and antimalarial agents” (Eur J Med Chem, 2013).

Columns and labels:
Format in all cases: functional
[1] = tested on: MDA-MB-435; test: Cytotoxicity against human MDA-MB-435 cells after 48 hrs by SRB assay; details: MDA-MB-435, 48 h
Summary of the method: (§1)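 NCI 60-cell-line screen. Cells preincubated 24 h at 37 °C, 5% CO2; time-zero plates TCA-fixed. Compounds dissolved in DMSO and tested at five concentrations (100, 10, 1.0, 0.1, 0.01 µM) for 48 h continuous exposure. Adherent cells fixed with cold TCA (10% final), then SRB stained; absorbance at 515 nm. GI50, TGI and LC50 calculated from growth relative to time-zero and untreated controls.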

[2] = tested on: LOX IMVI; test: Cytotoxicity against human LOXIMVI cells after 48 hrs by SRB assay; summary of the method: as §1
[3] = tested on: NCI/ADR-RES; test: Cytotoxicity against human NCI/ADR-RES cells after 48 hrs by SRB assay; summary of the method: as §1
[4] = tested on: NCI-H460; test: Cytotoxicity against human NCI-H460 cells after 48 hrs by SRB assay; details: NCI-H460, 48 h; summary of the method: as §1
[5] = tested on: MCF7; test: Cytotoxicity against human MCF7 cells after 48 hrs by SRB assay; details: MCF7, 48 h; summary of the method: as §1
[6] = tested on: Hs-578T; test: Cytotoxicity against human Hs578T cells after 48 hrs by SRB assay; summary of the method: as §1
[7] = tested on: SF-268; test: Cytotoxicity against human SF268 cells after 48 hrs by SRB assay; details: SF-268, 48 h; summary of the method: as §1
[8] = tested on: A549; test: Cytotoxicity against human A549/ATCC cells after 48 hrs by SRB assay; details: A549, 48 h; summary of the method: as §1
[9] = tested on: SNB-75; test: Cytotoxicity against human SNB75 cells after 48 hrs by SRB assay; details: SNB-75, 48 h
Summary of the method: (§2)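 NCI 60-cell screen. Cells grew 24 h (37 °C, 5% CO2) before compound was added. Compounds were in DMSO and diluted in medium with gentamicin, then tested at five levels (100, 10, 1.0, 0.1, 0.01 µM) with 48 h continuous exposure. Adherent cells were fixed with TCA (10% final) and stained with 0.4% SRB, absorbance read at 515 nm. A time-zero plate was included. LC50 is the concentration giving 50% loss of protein relative to time zero.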

[10] = tested on: HL-60(TB); test: Cytotoxicity against human HL-60(TB) cells after 48 hrs by SRB assay; details: HL-60, 48 h; summary of the method: as §1
[11] = tested on: HCC 2998; test: Cytotoxicity against human HCC2998 cells after 48 hrs by SRB assay; details: HCC 2998, 48 h; summary of the method: as §1
[12] = tested on: M14; test: Cytotoxicity against human M14 cells after 48 hrs by SRB assay; details: M14, 48 h; summary of the method: as §1
[13] = tested on: OVCAR-4; test: Cytotoxicity against human OVCAR4 cells after 48 hrs by SRB assay; details: OVCAR-4, 48 h; summary of the method: as §1
[14] = Cytotoxicity against human EKVX cells after 48 hrs by SRB assay; summary of the method: as §1
[15] = tested on: NCI-H226; test: Cytotoxicity against human NCI-H226 cells after 48 hrs by SRB assay; details: NCI-H226, 48 h; summary of the method: as §1
[16] = tested on: NCI-H23; test: Cytotoxicity against human NCI-H23 cells after 48 hrs by SRB assay; details: NCI-H23, 48 h; summary of the method: as §1
[17] = tested on: SNB-19; test: Cytotoxicity against human SNB19 cells after 48 hrs by SRB assay; details: SNB-19, 48 h; summary of the method: as §2
[18] = tested on: SN12C; test: Cytotoxicity against human SN12C cells after 48 hrs by SRB assay; summary of the method: as §1
[19] = tested on: UO-31; test: Cytotoxicity against human UO31 cells after 48 hrs by SRB assay; details: UO-31, 48 h; summary of the method: as §2
[20] = tested on: UACC-62; test: Cytotoxicity against human UACC62 cells after 48 hrs by SRB assay; details: UACC-62, 48 h; summary of the method: as §2
[21] = tested on: KM12; test: Cytotoxicity against human KM12 cells after 48 hrs by SRB assay; details: KM12, 48 h; summary of the method: as §1
[22] = tested on: SK-MEL-5; test: Cytotoxicity against human SK-MEL-5 cells after 48 hrs by SRB assay; details: SK-MEL-5, 48 h; summary of the method: as §1
[23] = tested on: HCT-15; test: Cytotoxicity against human HCT15 cells after 48 hrs by SRB assay; details: HCT-15, 48 h; summary of the method: as §1
[24] = tested on: IGROV-1; test: Cytotoxicity against human IGROV1 cells after 48 hrs by SRB assay; details: IGROV-1, 48 h; summary of the method: as §1
[25] = tested on: MDA-MB-468; test: Cytotoxicity against human MDA-MB-468 cells after 48 hrs by SRB assay; details: MDA-MB-468, 48 h; summary of the method: as §1
[26] = tested on: 786-0; test: Cytotoxicity against human 786-0 cells after 48 hrs by SRB assay; details: 786-0, 48 h; summary of the method: as §1
[27] = tested on: PC-3; test: Cytotoxicity against human PC3 cells after 48 hrs by SRB assay; details: PC-3, 48 h; summary of the method: as §1
[28] = tested on: UACC-257; test: Cytotoxicity against human UACC257 cells after 48 hrs by SRB assay; details: UACC-257, 48 h; summary of the method: as §2
[29] = tested on: HOP-92; test: Cytotoxicity against human HOP92 cells after 48 hrs by SRB assay; details: HOP-92, 48 h; summary of the method: as §1
[30] = tested on: BT-549; test: Cytotoxicity against human BT549 cells after 48 hrs by SRB assay; details: BT-549, 48 h; summary of the method: as §1
[31] = tested on: OVCAR-3; test: Cytotoxicity against human OVCAR3 cells after 48 hrs by SRB assay; details: OVCAR-3, 48 h; summary of the method: as §1
[32] = tested on: HOP-62; test: Cytotoxicity against human HOP62 cells after 48 hrs by SRB assay; details: HOP-62, 48 h; summary of the method: as §1
[33] = tested on: MDA-MB-231; test: Cytotoxicity against human MDA-MB-231 cells after 48 hrs by SRB assay; details: MDA-MB-231, 48 h; summary of the method: as §1
[34] = tested on: DU-145; test: Cytotoxicity against human DU145 cells after 48 hrs by SRB assay; details: DU-145, 48 h; summary of the method: as §1
[35] = read-out: LC50 (the source's name)

With Cc1ccc(C2CC(c3ccc(Nc4ccnc5cc(Cl)ccc45)cc3)=NN2C=O)cc1 (configuration not stated) as the compound, how does the GI50 [1] read?
The GI50 was 1.95 µM.

What about the LC50 [1] of the same compound?
Its LC50 is greater than 100 µM.

What about the GI50 [2] of the same compound?
Its GI50 is 4.11 µM.

What about the LC50 [2] of the same compound?
The LC50 was greater than 100 µM.

What about the GI50 [3] of the same compound?
Its GI50 is 5.22 µM.

What about the CC50 [3, 35] of the same compound?
The CC50 was greater than 100 µM.

And the GI50 [4]?
Its GI50 is greater than 100 µM.

What about the LC50 [4] of the same compound?
Its LC50 is greater than 100 µM.

And the GI50 [5]?
The GI50 was 8.39 µM.

What about the CC50 [5, 35] of the same compound?
The CC50 was greater than 100 µM.

And the GI50 [6]?
Its GI50 is 5.64 µM.

What about the LC50 (50% net cell kill) [6] of the same compound?
Its LC50 (50% net cell kill) is greater than 100 µM.

And the GI50 [7]?
The GI50 was 8.61 µM.

What about the LC50 [7] of the same compound?
The LC50 was greater than 100 µM.

And the GI50 [8]?
Its GI50 is 9.86 µM.

What about the CC50 [8, 35] of the same compound?
Its CC50 is greater than 100 µM.

What about the GI50 [9] of the same compound?
The GI50 was greater than 100 µM.

And the LC50 (50% net cell kill) [9]?
Its LC50 (50% net cell kill) is greater than 100 µM.

What about the GI50 [10] of the same compound?
The GI50 was 2.27 µM.

What about the CC50 [10, 35] of the same compound?
Its CC50 is greater than 100 µM.

What about the GI50 [11] of the same compound?
Its GI50 is 7.44 µM.

What about the LC50 [11] of the same compound?
The LC50 was greater than 100 µM.

What about the GI50 [12] of the same compound?
The GI50 was 6.88 µM.

What about the CC50 [12, 35] of the same compound?
Its CC50 is greater than 100 µM.

What about the GI50 [13] of the same compound?
The GI50 was 5.15 µM.

And the LC50 [13]?
Its LC50 is greater than 100 µM.

What about the LC50 [14] of the same compound?
The LC50 was greater than 100 µM.

What about the GI50 [15] of the same compound?
The GI50 was greater than 100 µM.

And the LC50 (50% lethal concentration) [15]?
The LC50 (50% lethal concentration) was greater than 100 µM.

And the GI50 [16]?
The GI50 was 6.93 µM.

And the CC50 [16, 35]?
The CC50 was greater than 100 µM.

What about the GI50 [17] of the same compound?
Its GI50 is greater than 100 µM.

And the LC50 [17]?
Its LC50 is greater than 100 µM.

What about the GI50 [18] of the same compound?
The GI50 was 7.23 µM.

What about the LC50 (50% net cell kill relative to time zero) [18] of the same compound?
The LC50 (50% net cell kill relative to time zero) was greater than 100 µM.

What about the GI50 [19] of the same compound?
Its GI50 is 5.49 µM.

What about the LC50 [19] of the same compound?
The LC50 was greater than 100 µM.

And the GI50 [20]?
The GI50 was 4.13 µM.

And the CC50 [20, 35]?
Its CC50 is greater than 100 µM.

And the GI50 [21]?
The GI50 was 6.64 µM.

And the LC50 (concentration killing 50% of cells) [21]?
Its LC50 (concentration killing 50% of cells) is greater than 100 µM.

And the GI50 [22]?
Its GI50 is 1.74 µM.

What about the LC50 (concentration killing 50% of cells present at time zero) [22] of the same compound?
The LC50 (concentration killing 50% of cells present at time zero) was greater than 100 µM.

What about the GI50 [23] of the same compound?
Its GI50 is 2.78 µM.

And the LC50 (concentration killing 50% of cells relative to time zero) [23]?
The LC50 (concentration killing 50% of cells relative to time zero) was greater than 100 µM.

And the GI50 [24]?
Its GI50 is 26.6 µM.

And the LC50 (concentration killing 50% of cells relative to time zero) [24]?
The LC50 (concentration killing 50% of cells relative to time zero) was greater than 100 µM.

What about the GI50 [25] of the same compound?
The GI50 was 1.51 µM.

What about the LC50 [25] of the same compound?
The LC50 was greater than 100 µM.

And the GI50 [26]?
Its GI50 is 50.9 µM.

And the LC50 [26]?
The LC50 was greater than 100 µM.

What about the GI50 [27] of the same compound?
Its GI50 is 4.61 µM.

And the LC50 [27]?
The LC50 was greater than 100 µM.

And the GI50 [28]?
Its GI50 is greater than 100 µM.

What about the LC50 [28] of the same compound?
Its LC50 is greater than 100 µM.

What about the GI50 [29] of the same compound?
Its GI50 is 2.14 µM.

What about the LC50 (concentration killing 50% of cells) [29] of the same compound?
The LC50 (concentration killing 50% of cells) was greater than 100 µM.

What about the GI50 [30] of the same compound?
The GI50 was 1.65 µM.

What about the LC50 (50% net cell kill vs time zero) [30] of the same compound?
The LC50 (50% net cell kill vs time zero) was greater than 100 µM.

What about the GI50 [31] of the same compound?
The GI50 was 6.82 µM.

And the LC50 [31]?
The LC50 was greater than 100 µM.

And the GI50 [32]?
The GI50 was greater than 100 µM.

And the LC50 (50% lethal concentration) [32]?
Its LC50 (50% lethal concentration) is greater than 100 µM.

And the GI50 [33]?
Its GI50 is 6.09 µM.

What about the LC50 (concentration killing 50% of cells present at time zero) [33] of the same compound?
The LC50 (concentration killing 50% of cells present at time zero) was greater than 100 µM.

And the GI50 [34]?
Its GI50 is greater than 100 µM.

What about the LC50 (concentration killing 50% of cells) [34] of the same compound?
Its LC50 (concentration killing 50% of cells) is greater than 100 µM.
